40 compounds from ChEMBL document CHEMBL4513216, “Probing the Open Global Health Chemical Diversity Library for Multistage-Active Starting Points for Next-Generation Antimalarials” (ACS Infect Dis, 2020) can be followed below.

The nature of the series: Toxicity liver stage against HepG2, at 10uM. It is filed as cell-based. The arrangement: test concentration 10 uM, cell line HepG2-A16-CD81EGFP. Conditions: human, HepG2-A16-CD81EGFP cells; read-out: INHIBITION
The essentials: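 Uninfected HepG2-A16-CD81EGFP cells, 3 × 10^3 per well, 1536-well, plated on prespotted compound at 10 μM final, parasite-free screening media added to match infected plates; puromycin 10 μM positive, DMSO 0.5% negative; run in parallel with 48 h PbLuc assay at 37 °C, 5% CO2; viability by CellTiter-Glo luminescence, normalized to controls.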
`CC(C)(C)S(=O)(=O)c1ccc(N2CCN(c3ccccc3)CC2)nn1`: the cytotoxicity at 10 µM was -4.81%.

For `N#Cc1ccc(OC[C@]23COC[C@H]2CN(Cc2ccccn2)C3)nc1`, the cytotoxicity at 10 µM is -0.182%.

On to `CCOCC(=O)N1CCn2cc(CN(C)Cc3ccco3)nc2C1`, for which the cytotoxicity at 10 µM is 4.73%.

Turning to `Cn1c(=O)c2sccc2n(CC(=O)Nc2cccc(Cl)c2)c1=O`, the cytotoxicity at 10 µM is 5.86%.

Regarding `COCCCNC(=O)c1cc(OC)c2ccoc2c1`, the cytotoxicity at 10 µM was 16.9%.

For `Cc1noc(CN2CCN(C(C)C(=O)NCc3cccs3)CC2)n1` (stereo not given), the cytotoxicity at 10 µM is 17.2%.

Consider `CC(C)(C)CC(=O)Nc1cnn(-c2ccccc2S(C)(=O)=O)c1`, for which the cytotoxicity at 10 µM came out at 3.69%.

With `COc1cccc(-c2cc(NCc3nccn3C)n(C)n2)c1`, the cytotoxicity at 10 µM came to 0.684%.

`Cc1ccnc(NC(=O)c2ccc(F)c(S(=O)(=O)NC3CC3)c2)c1`: the cytotoxicity at 10 µM came to 10.4%.

Regarding `Cc1ccc(C(=O)N(Cc2ccc(F)cc2F)C2CC2)c(=O)[nH]1`, the cytotoxicity at 10 µM is -2.01%.

Turning to `CCc1nc(CCNC(=O)NC2CC(=O)N(C(C)(C)C)C2)cs1` (stereo not given), the cytotoxicity at 10 µM was -1.51%.

On to `CC(C)(C)NC(=O)CN1CCCN(Cc2cc(C#N)ccc2F)CC1`, for which the cytotoxicity at 10 µM was -4.62%.

Turning to `CCN(CC)c1ccc(NC(=O)N2CCc3sccc3C2)cn1`, the cytotoxicity at 10 µM is -5%.

With `CC(Nc1cccc(COCc2ccco2)c1)C(=O)NC(N)=O` (stereo not given), the cytotoxicity at 10 µM was -5.65%.

As to `COc1cc(F)ccc1N(C)Cc1ccncc1`, the cytotoxicity at 10 µM is -3.64%.

With `CCS(=O)(=O)CCN(CC1CCCO1)C1CCCC1` (stereo not given), the cytotoxicity at 10 µM is -3.52%.

As for `CC(C)N(Cc1cnn(C)c1)CC1CCCN(S(C)(=O)=O)C1` (stereo not given), the cytotoxicity at 10 µM was -21.4%.

For the compound `COc1ccc(CCNC(=O)NC2CCCC2)cc1OC`, the cytotoxicity at 10 µM is -10.9%.

Regarding `Cc1cc(NC(=O)NCCc2cccs2)n(C)n1`, the cytotoxicity at 10 µM was 14.8%.

`CCc1noc(C(C)N2CCN(c3ccc(C#N)cn3)CC2)n1` (stereo not given): the cytotoxicity at 10 µM was 4.78%.

As for `CCc1c(C)nc(C)nc1N1C[C@@H](CN(C)CCN(C)C)[C@@H](CO)C1`, the cytotoxicity at 10 µM was -2.07%.

With `N[C@@H]1CCN(Cc2ccc(-c3nc(-c4cccnc4)cc(=O)[nH]3)cc2)C1`, the cytotoxicity at 10 µM stood at 9.48%.

Turning to `COc1ccnc(N2Cc3cnc(C(C)(C)C)nc3C2)n1`, the cytotoxicity at 10 µM was -9.85%.

Turning to `O=C1N(CCc2ccccc2)CCCC1(O)CNCc1ccc(F)cc1` (stereo not given), the cytotoxicity at 10 µM is -1.24%.

In the case of `COc1cc(NCC(O)CN2CCCCCC2)ncn1` (stereo not given), the cytotoxicity at 10 µM came to 2.8%.

Consider `CN(CCO)c1nc(-c2ccccn2)nc2c1CCNC2`, for which the cytotoxicity at 10 µM was -4.12%.

For the compound `COc1cc(F)c(CN2CCN(CC(C)C)C(=O)C2C)cc1OC` (stereo not given), the cytotoxicity at 10 µM stood at 1.63%.

Take `CCN1CCN(C[C@@H]2CN(c3ncccc3Cl)C[C@@H]2CO)CC1`: the cytotoxicity at 10 µM is -4.81%.

Regarding `CC1CCN(CCNC(=O)c2ccn(-c3ccccc3)n2)CC1`, the cytotoxicity at 10 µM was -5.99%.

Turning to `Cc1cc(C)n(CC2CCCN2Cc2ncc(C(C)(C)C)o2)n1` (stereo not given), the cytotoxicity at 10 µM is -1.64%.

On to `Cc1ncsc1C(=O)NCCc1cccs1`, for which the cytotoxicity at 10 µM was -15.3%.

Turning to `CCc1noc(C)c1C(=O)NCC(c1ccc(C)cc1)N(C)C` (stereo not given), the cytotoxicity at 10 µM was -5.57%.

On to `COCC(c1cccc(C(F)(F)F)c1)N(C)C(=O)c1cnccn1` (stereo not given), for which the cytotoxicity at 10 µM is -11.7%.

As to `Cc1cccnc1NC(=O)NC(C)Cn1cccn1` (stereo not given), the cytotoxicity at 10 µM was -6.8%.

Regarding `O=C(Cn1nc(-c2ccc(F)cc2)oc1=O)NCc1ccc(F)cc1`, the cytotoxicity at 10 µM was 4.13%.

In the case of `Cc1cnn(CCNCc2cccnc2)c1`, the cytotoxicity at 10 µM was -0.265%.

Turning to `O=C(NC1CCC1)[C@@H]1CCO[C@@H]2CCN(C3CCCC3)C[C@H]21`, the cytotoxicity at 10 µM amounted to 9.05%.

As for `CNC(=O)N1CCc2cc(C(=O)N(C)C)c(NCC3CC3)nc2CC1`, the cytotoxicity at 10 µM was -0.395%.

`Cn1ccc(C(=O)N2CCOC3(COCCN(CC4CC4)C3)C2)n1` (stereo not given): the cytotoxicity at 10 µM came to 7.61%.

As for `O=C(C1CCOCC1)N1C[C@H]2CC(OCc3ccccc3)C[C@H]2C1` (stereo not given in full), the cytotoxicity at 10 µM was -5.59%.
